Measured values of several laboratories.
Lines come from different studies, so protocols differ.
Target: Serine/threonine-protein kinase STK11 (STK11, Homo sapiens, UniProt Q15831)
One construct used (Q15831 1-433): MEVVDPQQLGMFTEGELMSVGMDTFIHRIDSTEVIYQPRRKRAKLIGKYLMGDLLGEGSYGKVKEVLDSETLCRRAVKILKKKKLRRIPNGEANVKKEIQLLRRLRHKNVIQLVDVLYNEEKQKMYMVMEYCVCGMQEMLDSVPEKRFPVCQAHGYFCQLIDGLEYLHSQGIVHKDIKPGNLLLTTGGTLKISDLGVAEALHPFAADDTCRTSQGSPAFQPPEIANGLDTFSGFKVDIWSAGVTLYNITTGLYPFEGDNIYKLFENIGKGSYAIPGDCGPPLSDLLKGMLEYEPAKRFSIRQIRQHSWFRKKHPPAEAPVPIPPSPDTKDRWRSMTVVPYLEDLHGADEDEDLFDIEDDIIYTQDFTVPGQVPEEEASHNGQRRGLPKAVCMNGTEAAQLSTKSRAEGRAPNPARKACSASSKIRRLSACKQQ

SMILES | test | setting | remaining binding [%]
Cc1cnc(Nc2ccc(C(=O)N3CCC(N4CCCC4)CC3)cc2)nc1-c1cc2ccccc2s1 | binding, competition with immobilised ligand | 1 µM | 2.5
CN(CCCC(F)(F)F)c1nccc(-c2cnn3ncccc23)n1 | binding | 1 µM | 100
COc1cnc(Nc2cccc(S(N)(=O)=O)c2)nc1N1CCN(c2ccccc2)C(=O)C1 | binding, competition with immobilised ligand | 1 µM | 100
O=C(O)[C@H]1[C@H](Cn2nnc3ccccc3c2=O)CC[C@@H]1C(=O)c1ccc(OCCC2CCOCC2)cc1 | cell-free assay, competition with immobilised ligand | 1 µM | 76
O=C(c1ccc(Nc2ncc(Cl)c(-c3ccc(Cl)s3)n2)cc1)N1CCC(N2CCCC2)CC1 | binding, competition with immobilised ligand | 1 µM | 7.2
CN(C)c1ncc(F)c(-c2cnn3ncccc23)n1 | binding | 1 µM | 100
C[C@@H]1CN(c2ccc3ncc(-c4ccc5[nH]nc(C6CC6)c5c4)n3n2)C[C@H](C)O1 | binding, competition with immobilised ligand | 50 nM | 72
CO[C@H]1CC[C@H](CNc2ccc(S(=O)(=O)NC(=O)c3ccc(N4CCN(CC5=C(c6ccc(Cl)cc6)CC(C)(C)CC5)CC4)cc3Oc3cnc4[nH]ccc4c3)cc2[N+](=O)[O-])CC1 | cell-free assay, competition with immobilised ligand | 1 µM | 59
C=CC(=O)N1CCC(C(=O)NCC(=O)N2CCN(c3nc(-c4cnc(N)nc4C(F)F)nc(N4CCOCC4)n3)CC2)CC1 | binding, competition with immobilised ligand | 1 µM | 100
CC(C)(C)c1ccc(-c2nc(CBr)nn2-c2cccc(O)c2)cc1 | cell-free assay, competition with immobilised ligand | 10 µM | 100
CCc1ccccc1C(=O)Nc1n[nH]c2c(C)c(F)c(C3C(C#N)=C(C)N(C)C(C)=C3C#N)cc12 | cell-free assay, competition with immobilised ligand | 1 µM | 100
N[C@H]1CCN(c2nccc(-c3cnn4ncccc34)n2)C1 | binding | 1 µM | 65
CC(=O)C1=C(C)N(c2cccc(C(F)(F)F)c2)C(=O)N[C@@H]1c1ccc(C#N)nc1 | cell-free assay, competition with immobilised ligand | 1 µM | 72.8
O=C(Nc1c[nH]nc1C(=O)NC1CCNCC1)c1cc(F)cc(F)c1 | binding, competition with immobilised ligand | 1 µM | 78
CN(C)c1nccc(-c2cnn3ncccc23)n1 | binding | 1 µM | 100
O=C(NC[C@@H]1[C@H]2CN(C(=O)OCc3cc(C(F)(F)F)cc(C(F)(F)F)c3)C[C@@H]12)c1ccc2[nH]nnc2c1 | cell-free assay, competition with immobilised ligand | 1 µM | 100
CNC(=O)[C@@H]1CC[C@@H](n2c(-c3ccc4cnccc4c3)nc3ccc(C(=O)NCc4cccc(C(N)=O)c4)cc32)C1 | binding, competition with immobilised ligand | 1 µM | 93
C[C@@H]1CCN(c2nccc(-c3cnn4ncccc34)n2)C1 | binding | 1 µM | 100
CS(=O)(=O)N1CCCC(NC(=O)[C@H](CCC2CCCCC2)NC(=O)c2ccc(CNc3ncnc4c3nnn4-c3ccccc3)cc2)C1 (stereo partly drawn) | cell-free assay, competition with immobilised ligand | 0.1 µM | 100
COc1ncc2cc3ccccc3nc2c1C#N | cell-free assay, competition with immobilised ligand | 5 µM | 99
Cc1cnn2ncc(-c3ccnc(N(C)C)n3)c2c1 | binding | 1 µM | 99
Nc1c(C(=O)NCc2ccc(C(=O)NCCCC3CCCCC3)cc2)cnn1-c1ccccc1 | cell-free assay, competition with immobilised ligand | 0.1 µM | 100
O=C(NCCCN1CCOCC1)c1ccc(Nc2nccc(-c3cc4ccccc4s3)n2)cc1 | binding, competition with immobilised ligand | 1 µM | 3.9
CCN1CCN(Cc2ccc(C(=O)Nc3ccc(C)c(Oc4ccc5c(c4)CC(=O)N5)c3)cc2C(F)(F)F)CC1 | binding, competition with immobilised ligand | 1 µM | 100
